From ChEMBL document CHEMBL1143879, “Identification of novel series of human CCR1 antagonists” (Bioorg Med Chem Lett, 2008) come the findings set out here.

One may read the IC50 as the point on the concentration scale where inhibition reaches its midpoint.

Assay [1] concerns the target T1, C-C chemokine receptor type 1 (Homo sapiens, UniProt P32246).
T1 sequence (P32246 whole entry): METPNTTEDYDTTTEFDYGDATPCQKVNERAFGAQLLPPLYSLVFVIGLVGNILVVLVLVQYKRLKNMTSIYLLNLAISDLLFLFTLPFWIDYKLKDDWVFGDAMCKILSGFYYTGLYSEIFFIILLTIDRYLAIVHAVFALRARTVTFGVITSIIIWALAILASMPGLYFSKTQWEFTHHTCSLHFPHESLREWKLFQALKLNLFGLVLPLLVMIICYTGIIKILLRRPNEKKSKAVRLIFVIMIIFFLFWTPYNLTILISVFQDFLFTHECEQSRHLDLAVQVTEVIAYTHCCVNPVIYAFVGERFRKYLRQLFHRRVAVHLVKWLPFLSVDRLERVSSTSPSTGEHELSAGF
Nature of the assay: Antagonist activity at human CCR1 receptor expressed in THP1 cells assessed as human MIP-1-alpha-stimulated intracellular calcium level by FLIPR assay. It counts as functional, cell-based, THP-1. The gist of the method: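 THP-1 cells in RPMI-1640 at 2 × 10⁶/ml, mixed 1:1 with calcium dye buffer, loaded 30 min at 37 °C with 2.5 mM probenecid. Cells spun down, resuspended in RPMI-1640 with 0.1% BSA and plated at 1.5 × 10⁵/well with or without compound. Stimulated with 5 nM human MIP-1α; intracellular Ca²⁺ change read by FLIPR. IC50, mean of at least two independent experiments.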
On the technique in general: Calcium flux is commonly read through the fluorescence of an indicator in the cells.

In assay [2] the target is T1, C-C chemokine receptor type 1. The experiment in a line: Displacement of [125I]MIP1-alpha from human CCR1 receptor expressed in THP1 cells. It counts as cell-based, THP-1. In short, it runs like this: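 THP-1 cells expressing CCR1, washed in PBS, at 5 × 10⁶/ml with compound or vehicle and 50 pM human [¹²⁵I]MIP-1α. Binding buffer: 50 mM Hepes pH 7.4, 5 mM MgCl₂, 1 mM CaCl₂, 0.5% BSA. Incubated 90 min at room temperature, then filtered on PEI-coated glass fibre and washed with buffer plus 0.5 M NaCl. Bound counts by scintillation. IC50, mean of triplicates in one experiment.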

In the case of `O=S(=O)(NCCCN1CCC(O)(c2ccc(Cl)cc2)CC1)c1cc(Cl)cc(Cl)c1`, the 50% inhibitory concentration (IC50) in assay [1] stood at 1340 nM; in assay [2], 780 nM.

Consider `O=S(=O)(NCCCN1CCC(O)(c2ccc(Cl)cc2)CC1)c1ccccc1C(F)(F)F`, for which the half-maximal inhibitory concentration (IC50) in assay [1] came to 50 nM; in assay [2], 250 nM.

`O=S(=O)(c1ccccc1Cl)N1CCC(N2CCC(O)(c3ccc(F)cc3)CC2)CC1`: the IC50 amounted to 1250 nM in assay [1] and 1170 nM in assay [2].

On to `O=S(=O)(NCCCN1CCC(O)(c2ccc(Cl)cc2)CC1)c1cc(Cl)ccc1Cl`, for which the half-inhibitory concentration (IC50) in assay [1] amounted to 280 nM; in assay [2], 540 nM.

In the case of `O=S(=O)(NCCCN1CCC(O)(c2ccc(Cl)cc2)CC1)c1cccc(Cl)c1Cl`, the half-inhibitory concentration (IC50) was determined as 350 nM in assay [1] and 510 nM in assay [2].

Take `O=S(=O)(NCCCN1CCC(O)(c2ccc(Cl)cc2)CC1)c1cccc2ccccc12`: the 50% inhibitory concentration (IC50) in assay [1] came to 180 nM; in assay [2], 680 nM.

Consider `CC1(N2CCC(O)(c3ccc(Cl)cc3)CC2)CCN(S(=O)(=O)c2c(Cl)cccc2Cl)CC1`, for which the half-maximal inhibitory concentration (IC50) in assay [1] was 4650 nM; in assay [2], 4200 nM.

`O=S(=O)(NCCCN1CCC(O)(c2ccc(Cl)cc2)CC1)c1ccc2ccccc2c1`: the half-inhibitory concentration (IC50) in assay [1] was found to be 520 nM; in assay [2], 1150 nM.

`O=S(=O)(NCCCN1CCC(O)(c2ccc(Cl)cc2)CC1)c1ccc(C(F)(F)F)cc1`: the IC50 worked out at 2200 nM in assay [1] and 9400 nM in assay [2].

As to `O=S(=O)(NCCCN1CCC(O)(c2ccc(Cl)cc2)CC1)c1ccccc1-c1ccsc1`, the figures for the concentration for half-maximal inhibition (IC50) in assay [1] and in assay [2] were 110 nM and 350 nM, respectively.

As for `O=S(=O)(NCCCN1CCC(O)(c2ccc(Cl)cc2)CC1)c1ccccc1OC(F)(F)F`, the IC50 is 190 nM in assay [1] and 350 nM in assay [2].

As for `O=S(=O)(NCCCN1CCC(O)(c2ccc(Cl)cc2)CC1)c1cccc(Cl)c1`, the IC50 in assay [1] worked out at 100 nM; in assay [2], 380 nM.

In the case of `Cc1ccccc1S(=O)(=O)NCCCN1CCC(O)(c2ccc(Cl)cc2)CC1`, the values for the concentration for half-maximal inhibition (IC50) in assay [1] and in assay [2] were 30 nM and 150 nM, respectively.

As to `O=S(=O)(c1ccccc1Cl)N1CCC(N2CCC(O)(c3cccc(Cl)c3)CC2)CC1`, the values for the IC50 in assay [1] and in assay [2] were 6210 nM and 7000 nM, respectively.

For the molecule `O=C(NCCCN1CCC(O)(c2ccc(Cl)cc2)CC1)c1ccc2ccccc2c1`, the concentration for half-maximal inhibition (IC50) worked out at 1650 nM in assay [1] and 5830 nM in assay [2].

Regarding `O=S(=O)(c1ccccc1Br)N1CCC[C@@H](N2CCC(O)(c3ccc(Cl)cc3)CC2)C1`, the IC50 in assay [1] and in assay [2] was 1400 nM in each case.

As to `O=S(=O)(NCCCN1CCC(O)(c2ccc(Cl)cc2)CC1)c1ccccc1`, the half-maximal inhibitory concentration (IC50) in assay [1] worked out at 90 nM; in assay [2], 300 nM.

As to `CSc1ccc(C2(O)CCN(C3CCN(S(=O)(=O)c4ccccc4Cl)CC3)CC2)cc1`, the IC50 is 7980 nM in assay [1] and more than 10000 nM in assay [2].

On to `O=S(=O)(c1ccccc1Cl)N1CCC(N2CCC(O)(c3ccc(Oc4ccccc4)cc3)CC2)CC1`, for which the half-inhibitory concentration (IC50) in assay [1] and in assay [2] was more than 10000 nM each time.

`O=S(=O)(c1c(Cl)cccc1Cl)N1CCC(N2CCC(O)(c3ccc(Cl)cc3)CC2)CC1`: the half-maximal inhibitory concentration (IC50) in assay [1] and in assay [2] was 420 nM throughout.

On to `Cc1cccc(Cl)c1S(=O)(=O)N1CCC(N2CCC(O)(c3ccc(Cl)cc3)C2)CC1` (stereo not given), for which the IC50 is more than 10000 nM in assay [1] and more than 30000 nM in assay [2].

Regarding `O=S(=O)(NCCCN1CCC(O)(c2ccc(Cl)cc2)CC1)c1ccc(Cl)cc1`, the IC50 in assay [1] stood at 370 nM; in assay [2], 800 nM.

As for `O=S(=O)(NCCCN1CCC(O)(c2ccc(Cl)cc2)CC1)c1ccc(Cl)cc1Cl`, the concentration for half-maximal inhibition (IC50) in assay [1] worked out at 360 nM; in assay [2], 410 nM.

For the molecule `Cc1cccc(Cl)c1S(=O)(=O)N1CCC(N2CCC(O)(c3ccc(Cl)cc3)CC2)CC1`, the results for the IC50 in assay [1] and in assay [2] were 430 nM and 370 nM, respectively.

In assay [2], `N#CC1(c2ccc(Cl)cc2)CCN(C2CCN(S(=O)(=O)c3ccccc3Cl)CC2)CC1` registered an IC50 of 1000 nM.

As to `N#CC1(c2ccc(Cl)cc2)CCN(CCCNS(=O)(=O)c2ccccc2Cl)CC1`, in assay [2], the half-maximal inhibitory concentration (IC50) came out at 600 nM.
